Screening results as filed in PubChem BioAssay.
An excerpt weighted towards active compounds, which were near 3.3% of everything screened.
AHR activator: activates the human aryl hydrocarbon receptor. AHR-responsive luciferase reporter cells, luminescence. activation, % at 5 µM. 320,000 tested, 2.5% active; in the data active = activation above about 47%
Target sequence (P35869 whole entry, looked up): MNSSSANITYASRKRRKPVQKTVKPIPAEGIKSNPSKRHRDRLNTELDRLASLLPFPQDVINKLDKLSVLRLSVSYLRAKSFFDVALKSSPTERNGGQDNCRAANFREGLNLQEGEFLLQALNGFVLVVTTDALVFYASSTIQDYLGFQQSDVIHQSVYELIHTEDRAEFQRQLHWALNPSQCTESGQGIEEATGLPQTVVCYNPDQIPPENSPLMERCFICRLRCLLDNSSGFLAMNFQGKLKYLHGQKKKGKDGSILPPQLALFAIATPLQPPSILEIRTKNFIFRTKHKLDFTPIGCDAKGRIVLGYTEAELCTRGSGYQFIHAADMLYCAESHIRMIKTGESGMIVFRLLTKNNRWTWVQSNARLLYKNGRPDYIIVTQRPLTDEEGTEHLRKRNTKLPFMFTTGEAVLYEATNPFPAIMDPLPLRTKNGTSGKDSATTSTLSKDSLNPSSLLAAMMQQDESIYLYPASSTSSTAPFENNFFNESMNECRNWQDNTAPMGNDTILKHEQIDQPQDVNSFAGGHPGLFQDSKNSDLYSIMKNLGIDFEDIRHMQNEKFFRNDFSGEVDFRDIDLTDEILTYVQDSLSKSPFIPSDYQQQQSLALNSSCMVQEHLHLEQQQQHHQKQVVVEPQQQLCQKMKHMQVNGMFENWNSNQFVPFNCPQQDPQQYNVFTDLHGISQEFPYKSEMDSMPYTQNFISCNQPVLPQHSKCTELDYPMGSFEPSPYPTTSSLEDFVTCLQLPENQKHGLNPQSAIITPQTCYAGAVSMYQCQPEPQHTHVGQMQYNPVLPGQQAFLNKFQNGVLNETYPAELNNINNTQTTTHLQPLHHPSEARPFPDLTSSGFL
GAA850 FXN act: increases GAA850 frataxin promoter reporter activity; HEK293 lucGAA850 FXN promoter luciferase reporter, 24 h; percent of 10 µM SAHA response; activation, % at 6 µM; 360,000 tested, 0.56% active;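 active = activation above the average of all compounds screened plus 3 SD, cutoff fixed separately per campaign, cut at about 7.5% in these data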
STAT3 act-1: activators of IL-6 induced STAT3 signaling. U3A cells, IL-6 STAT3-luciferase reporter, luminescence; 100% = signal with IL-6 EC80 alone. activation (% of control), % at 5.6 µM. 190,000 tested, 0.91% active. AID 871;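 active = activation above the screen-wide mean of compound activation plus 3 SD, cut at about 130% in these data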
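Test system: STAT3-luciferase reporter U3A cells; Detection: reporter luminescence signal; Times: 1 h compound pre-exposure, 6 h IL-6 stimulation, 37 °C; Benchmarks: IL-6-only high control; Also added: IL-6 stimulus at 33 ng/mL final.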
ABCB6 inh 2: blocks the human ABCB6 transporter; Q9NP58; K562-ABCB6 porphyrin accumulation, flow cytometry, 1 h; hits give low values; fluorescence ratio to DMSO, % at 10 µM; 360,000 tested, 0.19% active;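 active = fluorescence ratio to DMSO below 75%, the collection mean minus 3 SD; inconclusive = too few cells collected in the well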;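 also: signal is porphyrin accumulated inside mitochondria; lower ratio means ABCB6 inhibition with less porphyrin fluorescence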
STAT3 act-2: STAT3 activation, confirmation assay; U3A STAT3-luciferase reporter, IL-6 potentiation, luminescence; U3A cells lack STAT1; 100 means same as IL-6 alone; shares compounds with STAT3 act-1; potentiation (% of control), % at 5.7 µM; AID 1267; 1,200 tested, 64% active;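 active = percent activation of the STAT3 luciferase reporter above a set limit taken from the earlier primary screen, cut at about 130% in these data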
NFkB act STAT3ct: activates NF-kappaB, counter-screen to STAT3 activators | human cells, NF-kappaB reporter activation | 1,200 tested, 11% active | activation (% of control), % at 5.7 µM | shares compounds with STAT3 act-1; in the data active = activation above about 120%;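 also: reporter induced by TNF-alpha stimulation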
STAT1 act: counter-screen for STAT3 activators: STAT1 activation. shares compounds with STAT3 act-1. NIH 3T3 STAT1-luciferase reporter, IFN-gamma, luminescence. activation (% of control), % at 5.7 µM. 1,200 tested, 13% active;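 active = activation above the solvent-only control well mean plus 3 SD, set per screening run, cut at about 120% in these data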
Each line names hits and unclear results; the compound was inactive in the other large screens (follow-up assays come after a bar, where shown).

N#C/C(=C/c1ccccc1[N+](=O)[O-])c1nc(C2CC2)cs1	AHR activator 71.3, STAT3 act-1 147.2 | STAT3 act-2 158.2 | NFkB act STAT3ct inactive | STAT1 act inactive
CCOc1ccc(NC(=O)C(C)Oc2ccccc2C(=O)Nc2ccc(C)c(Cl)c2)cc1 (stereo not drawn)	STAT3 act-1 149 | STAT3 act-2 137 | NFkB act STAT3ct inactive | STAT1 act inactive
CCN1CCCC1CNC(=O)c1ccc2c(c1)NC(=O)/C(=C\c1ccccc1Cl)S2 (stereo not drawn)	none (no result: AHR activator, STAT3 act-1)
COc1ccc(-c2nc(C#N)c(NCC3CCCO3)o2)cc1 (stereo not drawn)	none
COC(=O)c1[nH]c2c(c1C)C(=O)CC(c1cc(OC)c(OC)c(OC)c1)C2 (stereo not drawn)	none (no result: STAT3 act-1)
CCc1ccc(/C=N\NC(=O)c2ccc(Br)o2)s1	none
COC(=O)c1ccc(CN(C(=O)N2CCN(C)CC2)S(=O)(=O)c2ccc(C)cc2)cc1	none (no result: STAT3 act-1)
Cc1ccc(N(CC(O)Cn2c3ccccc3c3ccccc32)S(C)(=O)=O)cc1 (stereo not drawn)	none
CS(=O)(=O)Nc1nnc(SCC(=O)Nc2cccc([N+](=O)[O-])c2)s1	none
CCc1nc2ccc(C(=O)N3CCN(C(C)=O)CC3)cn2c1N(C=O)Cc1ccc(OC)cc1	none (no result: AHR activator, STAT3 act-1)
COc1ccccc1C(=O)COC(=O)c1cccc(S(=O)(=O)N2CCCC2)c1	none (no result: STAT3 act-1)
COc1ccc(C(=O)NN(C)c2nc(C(F)(F)F)nc3ccccc23)cc1	STAT3 act-1 156.5 | STAT3 act-2 inactive | NFkB act STAT3ct 164.9 | STAT1 act inactive
O=C(Nc1ccccc1O)c1nc(Cl)ccc1Cl	STAT3 act-1 156 | STAT3 act-2 171 | NFkB act STAT3ct inactive | STAT1 act inactive
FC(F)(F)c1ccccc1-c1nc(-c2ccncc2)no1	none (no result: STAT3 act-1)
COc1cc(C2C3=C(COC3=O)Oc3cc4c(cc32)OCO4)cc(OC)c1O (stereo not drawn)	none (no result: AHR activator, STAT3 act-1)
COc1cc(/C=C2\SC(N)=NC2=O)ccc1OCC(=O)Nc1ccc(C)cc1	STAT3 act-1 643 | STAT3 act-2 435 | NFkB act STAT3ct 130 | STAT1 act inactive
CC(C)COc1ccc(CNC(=S)N/N=C/c2ccc([N+](=O)[O-])cc2)cc1	none
CCn1c(/C=C2\C(=O)N(C)c3ccccc32)nc2ccccc2c1=O	STAT3 act-1 137 | STAT3 act-2 inactive | NFkB act STAT3ct inactive | STAT1 act inactive
COC(=O)c1cccc(C(=O)Nc2cnc3ccccc3c2)n1	STAT3 act-1 183.3 | STAT3 act-2 162.4 | NFkB act STAT3ct inactive | STAT1 act 122.2
O=C(NCC1CCCO1)c1cc2ccccc2oc1=O (stereo not drawn)	none
COCCNC(=O)C1CCCN(C(=O)c2ccc(F)c(C)c2)CC1 (stereo not drawn)	none (no result: AHR activator, STAT3 act-1)
CN(Cc1ccccc1)Cc1c[nH]c2ccccc12	STAT3 act-1 158 | STAT3 act-2 141 | NFkB act STAT3ct inactive | STAT1 act inactive
CCCn1c(O)c(C=Nc2ccccc2)sc1=S	none
COc1ccccc1C(=O)Nc1cc2cc(Br)ccc2oc1=O	STAT3 act-1 137 | STAT3 act-2 138 | NFkB act STAT3ct inactive | STAT1 act 134
Cn1cc(-c2coc3c(C(=O)NCc4ccco4)cccc23)cn1	none (no result: AHR activator, STAT3 act-1)
CC(=O)CSc1nnc2cc(C)c3ccccc3n12	none
O=C(CSc1nnc2c3ccccc3c3ccccc3c2n1)Nc1ccccc1	AHR activator 47, STAT3 act-1 158 (no result: GAA850 FXN act, ABCB6 inh 2) | STAT3 act-2 162 | NFkB act STAT3ct inactive | STAT1 act inactive
O=C(NC(=S)Nc1nc(-c2ccccc2)cs1)c1cccs1	AHR activator 67.9, STAT3 act-1 142.1 | STAT3 act-2 146.7 | NFkB act STAT3ct inactive | STAT1 act inactive
CCOC(=O)Cc1cc(=O)[nH]c(/N=C(\N)Nc2ccc(C)cc2C)n1	STAT3 act-1 136.0 | STAT3 act-2 inactive | NFkB act STAT3ct inactive | STAT1 act inactive
O=C(C1CC(=O)N(C2CCCCC2)C1)N1CCc2ccccc21 (stereo not drawn)	STAT3 act-1 139.4 | STAT3 act-2 inactive | NFkB act STAT3ct inactive | STAT1 act inactive
COc1cccc2sc(Nc3nnc(-c4ccc(F)cc4)o3)nc12	AHR activator 65.6, STAT3 act-1 159.2 | STAT3 act-2 147.9 | NFkB act STAT3ct inactive | STAT1 act inactive
COc1ccc(C(=O)C[n+]2ccc(N(C)C)cc2)cc1	none (no result: STAT3 act-1)
O=C(Nc1c(C(=O)O)[nH]c2ccccc12)NC1CCCCC1	STAT3 act-1 164 | STAT3 act-2 159 | NFkB act STAT3ct inactive | STAT1 act inactive
CCOC(=O)C1CCN(S(=O)(=O)CCNC(=O)c2cccc(OC)c2)CC1	none (no result: STAT3 act-1)
O=S(=O)(c1ccc(Br)cc1)N1CCN(c2cc(-c3ccccc3)nc3ncnn23)CC1	STAT3 act-1 145.8 | STAT3 act-2 inactive | NFkB act STAT3ct inactive | STAT1 act inactive
Cc1cc2c(cc1C)CSC(c1ccc3ccccc3c1O)SC2	STAT3 act-1 152.1 | STAT3 act-2 inactive | NFkB act STAT3ct inactive | STAT1 act inactive
CC1CC(C)CN(C(=O)CSCC(=O)Nc2nc(-c3cccs3)cs2)C1 (stereo not drawn)	STAT3 act-1 136 | STAT3 act-2 inactive | NFkB act STAT3ct inactive | STAT1 act inactive
Cc1cc(C)c2oc(-c3ccc(C)c(NC(=S)NC(=O)c4cccs4)c3)nc2c1	STAT3 act-1 165 | STAT3 act-2 147 | NFkB act STAT3ct inactive | STAT1 act inactive
O=C(NC1CCCCC1)C1c2ccccc2OCC(=O)N1Cc1ccccc1 (stereo not drawn)	none (no result: AHR activator, GAA850 FXN act, STAT3 act-1)
COc1ccc(N=c2oc3ccc(OC)cc3cc2-c2nc3ccccc3[nH]2)cc1	STAT3 act-1 142.7 | STAT3 act-2 inactive | NFkB act STAT3ct inactive | STAT1 act inactive
CCOc1ccccc1C(=O)NN1C(=O)CCC1=O	STAT3 act-1 143 | STAT3 act-2 155 | NFkB act STAT3ct inactive | STAT1 act inactive
CCCCOP(=O)(OCCCC)C1(NS(=O)(=O)c2ccccc2)C=CC(=O)c2ccccc21 (stereo not drawn)	STAT3 act-1 144.5 | STAT3 act-2 inactive | NFkB act STAT3ct inactive | STAT1 act inactive
CC1CCCC(C)N1C(=O)CSc1nnnn1Cc1ccccc1 (stereo not drawn)	none
CCOCCCn1c(SCc2nc3ccccc3s2)nc2ccccc2c1=O	none
COc1ccc(/C=N/NC(=O)Cc2cccs2)cc1	none (no result: STAT3 act-1)
COc1ccc(C(=O)CNc2ccc3ccccc3c2)cc1	STAT3 act-1 142 (no result: AHR activator) | STAT3 act-2 inactive | NFkB act STAT3ct inactive | STAT1 act inactive
Nc1ccc(-c2nc3ccccc3[nH]2)cc1	none
